Hits are enriched below; roughly 3.2% of the tested compounds scored in any of these assays.
GASC-1 inh: human JMJD2C demethylase inhibition. Q9H3R0. GST-JMJD2C(1-420) H3K9me3 demethylation, DELFIA europium. inhibition, % at 2.35 µM. actives 0.069% (n = 330,000). AID 2099;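 active = more than half of a compound's replicate wells show inhibition beyond 50%, single wells judged on their own value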;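 also: signal counts dimethyl H3K9 product captured on neutravidin plate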
DAX1 inh-1: DAX1 (NR0B1) inhibition, primary screen; actives 1.1% (n = 370,000); inhibition, % at 6.8 µM; HEK293T StAR-luciferase reporter, SF-1/DAX-1 repression relief;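 active = inhibition above the mean over all tested compounds plus 3 SD, cut at about 3.6% in these data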;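 also: higher inhibition means more luminescence from relief of DAX-1 repression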
DAX1 inh-2: inhibitors of human orphan nuclear receptor DAX1 (NR0B1). P51843. HEK293 Gal4-DAX1 luciferase reporter, luminescence. inhibition, % at 6.75 µM. actives 0.99% (n = 340,000). AID 504766;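 active = inhibition above the mean over all tested compounds plus 3 SD, cut at about 4.2% in these data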;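 also: inhibition shows as a rise in luminescence from relieved DAX1 repression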
Target sequence (P51843 207-470 limits assumed): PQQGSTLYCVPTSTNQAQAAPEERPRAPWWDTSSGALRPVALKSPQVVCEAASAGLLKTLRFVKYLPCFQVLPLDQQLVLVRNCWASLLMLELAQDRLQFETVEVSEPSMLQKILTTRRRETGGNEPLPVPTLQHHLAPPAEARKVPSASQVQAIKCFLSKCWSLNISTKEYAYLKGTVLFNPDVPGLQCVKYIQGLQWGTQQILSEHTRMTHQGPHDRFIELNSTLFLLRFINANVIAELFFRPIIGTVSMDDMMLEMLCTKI
SMARCA2 activ: activators of SMARCA2 function. actives 1% (n = 370,000). activation, % at 9.1 µM. MG213 cells, MMTV-luciferase reporter, dexamethasone, overnight. AID 652017; in the data active = activation above about 7.8%
NR2E3 ag-1: agonists of human NR2E3 nuclear receptor. Q9Y5X4. CHO-S Gal4-NCOR/VP16-NR2E3 two-hybrid, luciferase. inhibition of corepressor binding, % at 3.98 µM. actives 0.35% (n = 360,000). AID 602229;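 active = inhibition above the mean of all tested compounds plus 3 SD, cut at about 70% in these data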;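 also: higher means lower luciferase signal from less NR2E3 corepressor binding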
Target sequence (Q9Y5X4 whole entry, looked up, the tested form may be a part): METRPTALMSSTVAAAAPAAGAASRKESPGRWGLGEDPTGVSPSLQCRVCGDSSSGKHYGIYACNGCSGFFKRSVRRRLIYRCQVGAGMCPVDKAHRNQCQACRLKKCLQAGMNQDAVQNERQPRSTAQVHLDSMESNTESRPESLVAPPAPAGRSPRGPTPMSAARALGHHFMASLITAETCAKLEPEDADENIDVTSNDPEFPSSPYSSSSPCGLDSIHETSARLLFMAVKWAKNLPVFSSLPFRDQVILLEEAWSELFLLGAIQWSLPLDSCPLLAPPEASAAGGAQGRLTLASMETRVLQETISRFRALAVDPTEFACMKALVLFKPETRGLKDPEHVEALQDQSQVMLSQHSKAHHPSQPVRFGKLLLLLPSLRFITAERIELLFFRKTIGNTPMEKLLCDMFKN
NR2E3 ag-2: agonists of human nuclear receptor NR2E3; Q9Y5X4; GST-NR2E3/biotin-RetCOR TR-FRET, 1536-well; inhibition of corepressor binding, % at 4.78 µM; actives 0.12% (n = 320,000);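 active = percent inhibition above the cutoff of mean plus 3 SD of all tested compounds, set per screening campaign, cut at about 20% in these data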
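System: GST-NR2E3 and biotin-RetCOR proteins; probe or stimulus: 7 nM biotin-RetCOR; doses: compound at 4.8 µM, single dose; schedule: Compound–protein incubation for 5 h at 4 °C; detection: time-resolved FRET; read-out: percent inhibition; controls: biotin wells as high control, 0.6% DMSO wells as low control; format: 1536-well plates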
DAX1 conf: NR0B1 (human) inhibition, confirmation; HEK293T StAR-promoter luciferase reporter, SF-1/DAX-1 repression; inhibition, % at 6.8 µM; actives 87% (n = 2,400); AID 652134; shares compounds with DAX1 inh-1;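 active = inhibition above the average of every tested compound plus 3 SD, cut at about 3.8% in these data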;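 also: active compounds raise luminescence by relieving repression of the StAR reporter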
SF1 AF2mut Luc: counter-screen for DAX1 inhibitors: nonselective inhibitors with SF-1 AF2 mutant; actives 78% (n = 2,400); inhibition, % at 6.8 µM; shares compounds with DAX1 inh-1; AID 652136; HEK293 StAR-luciferase, luminescence;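 active = inhibition above the mean of all tested compounds plus 3 SD, cut at about 3% in these data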
A number is an active result; . = inactive; / = no result shown.

SMILES	GASC-1 inh	DAX1 inh-1	DAX1 inh-2	SMARCA2 activ	NR2E3 ag-1	NR2E3 ag-2	DAX1 conf	SF1 AF2mut Luc
O=C(Nc1cccc(O)c1)C(=O)Nc1ccccn1	.	6.1	.	.	.	.	10.0	5.6
Cc1ccc(CN2CCC(c3nc4ccc(Cl)cc4[nH]3)CC2)cc1	.	.	.	.	.	.	/	/
NC(=O)c1ccccc1OCC(=O)Nc1ccc(Cl)c(Cl)c1	.	6.9	5.8	.	.	.	20.6	8.9
Cc1c(NC(=S)NC(=O)c2cc3ccccc3o2)cccc1C(=O)O	.	6.8	.	.	.	.	6.6	5.8
CN(Cc1ccccc1)C(=O)OCc1cn(Cc2cc(F)cc(F)c2)nn1	/	.	/	.	/	/	/	/
O=C(c1ccc2oc(CCc3ccccc3)nc2c1)N1CCC(O)CC1	.	8.1	.	.	.	.	13	4.9
O=C(NCCc1ccc(F)cc1)c1ccc([N+](=O)[O-])cc1	.	6.7	.	.	.	.	7.3	3.9
Clc1ccc(OCc2nc3ccccc3[nH]2)cc1	.	4.7	.	.	.	.	9.8	9.3
COC(=O)c1cc2c(c3c4cc(OC)ccc4n(S(=O)(=O)c4ccc(OC)cc4)c13)C(=O)N(Cc1ccccc1OC)C2	/	.	/	.	/	/	/	/
CC(=O)c1cc(-c2ccc3[nH]ccc3c2)c(=O)n2c1CCC2	/	.	/	.	/	/	/	/
CCCn1c(C)cc(C(=O)COC(=O)c2cc(=O)[nH]c3ccccc23)c1C	/	5.4	.	.	.	/	9.3	3.1
CCN(c1ccc(OCC(=O)OCC(=O)c2c(N)n(C)c(=O)n(C)c2=O)cc1)S(=O)(=O)c1ccccc1	.	5.2	.	.	.	.	.	.
O=C(CCn1nnc2ccccc21)N1CCN(c2ccccc2F)CC1	/	.	/	.	/	/	/	/
C/C(=N\NC(=O)c1ccccc1F)c1cccc(NC(=O)c2ccc(C)cc2)c1	.	5.0	.	.	.	.	.	.
O=C(NCCc1ccccc1)c1ccccc1NC(=O)C1CC=CCC1C(=O)O (stereo not drawn)	.	4.7	.	.	.	.	7.6	7.5
Cc1ccc(-n2cc(-c3ccccc3)c3c(=O)[nH]cnc32)cc1	.	.	.	.	.	.	/	/
Cc1ccnc(NC(=O)CCNC(=O)c2ccc(Cl)cc2)c1	.	5.1	.	.	.	/	14	7.0
C[C@H]1COc2cc(Br)ccc2S(=O)(=O)N1Cc1cn(CCC2OCCCO2)nn1	/	.	/	.	/	/	/	/
Nc1nc(=O)c2ccccc2s1	/	.	.	.	.	/	/	/
CC(=O)Nc1ccc2oc(-c3ccccc3)nc2c1	.	5.6	.	.	.	.	12	8.8
NC(=O)c1c(NC(=O)c2ccncc2)sc2c1CCCC2	.	.	.	.	.	.	/	/
O=C(Nc1ncccc1O)c1ccc(OCC2CCCO2)cc1 (stereo not drawn)	.	17.8	.	.	.	.	13.7	5.7
S=C(c1ccc(-c2ccccc2Cl)o1)N1CCOCC1	.	/	.	/	.	.	/	/
CCCCOCCCNC(=O)C[C@H]1C[C@@]2(C(=O)OC)C(=C[C@H](COCc3ccccc3)O[C@@H]2C)N(CCc2ccc(OC)c(OC)c2)C1=O	/	.	/	.	/	/	/	/
CCCc1nc2c3ccccc3ccn2c1Cc1ccc(C)cc1	/	6.0	/	.	.	/	8.0	4.3
SMILES	GASC-1 inh	DAX1 inh-1	DAX1 inh-2	SMARCA2 activ	NR2E3 ag-1	NR2E3 ag-2	DAX1 conf	SF1 AF2mut Luc
C[C@@H]1OCN(C)[C@H]2C[C@H]3c4[nH]c5cccc(-c6ccccc6)c5c4CCN3C[C@@H]12	/	.	/	.	/	/	/	/
CC1CCc2c(sc(NC(=O)C3=COCCO3)c2C(N)=O)C1 (stereo not drawn)	.	5.7	.	.	.	.	12.1	6.5
CC(=O)N1CCCN(S(=O)(=O)c2ccc3c(c2)n(C)c(=O)c(=O)n3C)CC1	/	.	/	.	/	/	/	/
O=C(CSc1nnc(-c2ccc(Br)cc2)o1)Nc1cccc(C(=O)O)c1	.	5.0	.	.	.	.	6.1	5.4
N#Cc1cccc(NC(=O)COC(=O)CCc2ccc(S(=O)(=O)N3CCOCC3)cc2)c1	.	.	.	.	.	.	/	/
O=C(Nc1nc2ccccc2[nH]1)NC1CCCCC1	.	16	.	.	.	.	18	9.7
CCOC(=O)[C@@]12CCC3=C1N(CCC3)C(=O)[C@H](CC(=O)NCCc1ccccc1OC)C2	/	.	/	.	/	/	/	/
COC(=O)[C@]12CCCCC=C1N(Cc1ccc(OC)cc1)C(=O)[C@@H]2CC(=O)NCC1CCCCC1	/	.	/	.	/	/	/	/
COC(=O)[C@]12C[C@H](CC(=O)NCc3cccc(C(F)(F)F)c3)C(=O)N(CCc3ccc(OC)c(OC)c3)C1=C[C@H](C1CCCC1)O[C@@H]2C	/	.	/	.	/	/	/	/
COc1ccccc1Cc1c(-c2ccc(C)cc2)nc2ccc(C)cn12	/	4.9	/	.	/	/	7.0	5.1
Fc1ccc(-c2cn3cc(C(F)(F)F)cc(Cl)c3n2)cc1	.	6.0	4.9	.	.	.	17	8.8
CCc1nonc1NC(=O)c1oc2ccc(F)cc2c1C	.	.	.	.	.	.	/	/
Cc1ccc2nc(-c3ccccc3)c(Cc3ccccn3)n2c1	/	5.1	/	.	.	/	7.4	6.2
CCCc1nc2c3ccccc3ccn2c1Cc1cccc(Cl)c1	/	.	/	.	.	/	/	/
Cn1c(N=NC(=O)c2ccccc2)c(O)c2ccccc21	.	5.8	.	.	.	.	15.0	5.7
Cc1cc2nc(N3C(=O)CNC3=S)sc2cc1C	.	6.7	.	.	.	.	14	7.0
Cc1cccc(CSc2nncc(=O)[nH]2)c1	.	.	.	.	.	.	/	/
COc1ccc(-c2ccc(C(=O)Nc3ccccc3)c3occc23)c(C)c1	/	6.7	/	.	.	/	10	4.2
Cc1nn(-c2ccc(F)cc2)c(Cl)c1C(=O)OC(C)C(=O)N(C)C1CCCCC1 (stereo not drawn)	.	.	.	.	.	.	/	/
Cc1ccccc1Cn1cc(COC(=O)Nc2ccc(F)cc2)nn1	/	.	/	.	/	/	/	/
Cc1ccc(C(=O)Cn2nnc3ccccc32)cc1C	.	4.8	.	.	.	.	9.3	5.7
O=C(COc1ccccc1[N+](=O)[O-])Nc1cccnc1	.	.	.	.	.	.	/	/
CC(=O)c1cccc(NC(=O)c2ccc3c(c2)CCCC3)c1	.	8.2	.	.	.	.	8.8	5.4
CC(NS(=O)(=O)c1ccc(F)cc1)C(=O)Nc1ccc2c(c1)OCCO2 (stereo not drawn)	.	.	.	.	.	.	/	/

From PubChem
